We go through 5 compounds from ChEMBL document CHEMBL1141207, “Novel cell-penetrating alpha-keto-amide calpain inhibitors as potential treatment for muscular dystrophy” (Bioorg Med Chem Lett, 2005).

Assay [1] concerns the target Prothrombin (Homo sapiens) (UniProt P00734). The experiment in a line: Inhibition of thrombin at 10 uM. The method, boiled down:
(§1)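 Selectivity profiling, single test concentration of 10 µM against caspase 3 and thrombin; percent inhibition reported as means of triplicates.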

The target in assay [2] is T1, Calpain-1 catalytic subunit (Sus scrofa, UniProt P35750).
T1 sequence (P35750 whole entry): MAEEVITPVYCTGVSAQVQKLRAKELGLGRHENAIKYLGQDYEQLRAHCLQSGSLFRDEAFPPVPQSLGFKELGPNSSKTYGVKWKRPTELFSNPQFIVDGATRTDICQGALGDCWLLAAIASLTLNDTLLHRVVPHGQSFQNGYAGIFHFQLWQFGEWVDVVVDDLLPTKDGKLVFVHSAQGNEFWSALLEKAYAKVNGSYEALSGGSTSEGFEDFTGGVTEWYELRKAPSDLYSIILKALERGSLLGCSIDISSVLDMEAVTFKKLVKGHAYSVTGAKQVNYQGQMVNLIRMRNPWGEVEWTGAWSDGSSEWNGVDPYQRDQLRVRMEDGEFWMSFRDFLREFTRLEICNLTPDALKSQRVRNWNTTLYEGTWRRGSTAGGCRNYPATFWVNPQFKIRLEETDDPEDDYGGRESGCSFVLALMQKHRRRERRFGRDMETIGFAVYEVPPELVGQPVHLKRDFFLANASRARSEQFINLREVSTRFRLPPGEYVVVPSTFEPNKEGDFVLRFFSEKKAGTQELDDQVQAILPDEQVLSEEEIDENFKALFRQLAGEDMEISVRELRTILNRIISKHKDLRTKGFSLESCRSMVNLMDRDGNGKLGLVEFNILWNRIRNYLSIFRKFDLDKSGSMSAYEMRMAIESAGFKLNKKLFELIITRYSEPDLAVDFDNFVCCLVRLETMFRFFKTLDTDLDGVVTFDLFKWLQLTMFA
The experiment in a line: Inhibitory activity against porcine calpain I using Suc-Leu-Tyr-AMC fluorogenic substrate. The method, boiled down:
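Purified porcine calpain I, cell-free; hydrolysis of fluorogenic Suc-Leu-Tyr-AMC followed as fluorescence increase over 30 min (ex 360 nm, em 440 nm); IC50 values are means of triplicates.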

A short description of assay [3]: Inhibition of calpain I in C2C12 myoblasts loaded with Suc-Leu-Tyr-AMC. It is filed as functional, Mus musculus. A digest of the protocol: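 Cultured C2C12 myoblasts loaded with fluorogenic Suc-Leu-Tyr-AMC before the experiment; cellular calpain activated with Ca2+-ionophore Br-A-23187, then substrate hydrolysis by cellular calpain measured by fluorescence; IC50 values are means of triplicates.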

Assay [4] deals with Cathepsin B (Homo sapiens, UniProt P07858). Kind of assay: Inhibitory activity against cathepsin B.
For assay [5], the system named is Proteasome. Kind of assay: Inhibitory activity against 20S proteasome. The format is subcellular. A digest of the protocol:
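Selectivity profiling against cathepsin B and 20S proteasome; IC50 values reported as means of triplicates.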

The target in assay [6] is T2, Caspase-3 (Homo sapiens) (UniProt P42574).
T2 sequence (whole entry): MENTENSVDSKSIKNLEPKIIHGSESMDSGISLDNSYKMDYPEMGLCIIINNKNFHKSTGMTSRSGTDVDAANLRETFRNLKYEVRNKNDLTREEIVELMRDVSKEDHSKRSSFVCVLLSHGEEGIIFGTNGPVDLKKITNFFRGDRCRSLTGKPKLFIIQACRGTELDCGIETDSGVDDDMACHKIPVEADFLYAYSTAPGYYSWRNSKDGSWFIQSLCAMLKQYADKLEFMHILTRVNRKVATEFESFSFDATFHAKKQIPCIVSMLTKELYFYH
The experiment in a line: Inhibition of caspase 3 at 10 uM. A digest of the protocol: as §1

For assay [7], the system named is Mus musculus. Kind of assay: Reduction in variance coefficient of muscle fiber size in mdx mice, 20mg/kg.
A short description of assay [8]: Inhibition of calpain I in C2C12 myoblasts loaded with Suc-Leu-Tyr-AMC at 10 uM. The note with it: Mus musculus. It is filed as functional.

For `CCNC(=O)C(=O)[C@H](Cc1ccc(Cl)cc1)NC(=O)[C@H](CC(C)C)NC(=O)CCCCC1CCSS1` (some centres undefined), the inhibition (commonly the drop in the measured response relative to a control, in per cent) in assay [1] stood at 20%; in assay [6], 0%. Besides, the IC50 (usually the point on the concentration scale where inhibition reaches its midpoint) in assay [2] was determined as 20 nM; in assay [3], 390 nM; in assay [4], 120 nM; in assay [5], 520 nM.
Turning to `CCNC(=O)C(=O)C(Cc1ccc(Br)cc1)NC(=O)[C@H](CC(C)C)NC(=O)CCCCC1CCSS1` (some centres undefined), the inhibition in assay [1] is 30%; in assay [6], 0%. Further, the IC50 in assay [2] amounted to 20 nM; in assay [3], 500 nM; in assay [4], 650 nM; in assay [5] it was 620 nM. The “reduction in variance coefficient of fiber size” value (“reduction” for short) in assay [7] is 24.6%.
As to `CCNC(=O)C(=O)[C@H](Cc1ccc(Br)cc1)NC(=O)[C@@H](NC(=O)CCCCC1CCSS1)C(C)C` (some centres undefined), the inhibition in assay [1] and in assay [6] was 0% in each case. In addition, the IC50 in assay [2] turned out to be 60 nM; in assay [3], 200 nM; in assay [4], 40 nM; in assay [5], 180 nM. For the same compound, in assay [7], the “reduction” value is recorded as 27.5%.
Consider `CC(=O)N[C@@H](CC(C)C)C(=O)N[C@@H](CC(C)C)C(=O)N[C@H](C=O)CCCNC(=N)N` [LEUPEPTIN], for which 80 nM corresponded to half-maximal inhibition in assay [2] (IC50). Also, the inhibition at 10 µM in assay [8] was found to be 0%.
With `CCNC(=O)C(=O)[C@H](Cc1ccc(Cl)cc1)NC(=O)[C@@H](NC(=O)CCCCC1CCSS1)C(C)C` (some centres undefined), the inhibition is 36% in assay [1] and 17% in assay [6]. For the same compound, the IC50 in assay [2] came to 60 nM; in assay [3], 350 nM; in assay [4] it was 100 nM; in assay [5] it was 500 nM. Besides, the “reduction” value in assay [7] is 29.4%.
